Measurements from ChEMBL document CHEMBL2429861, “Chemopreventive and antioxidant activity of 6-substituted imidazo[2,1-b]thiazoles” (Eur J Med Chem, 2013).

Columns and labels:
[1] = Relative antioxidant activity assessed as resorcinol equivalents of hydroperoxyl scavenging activity at acidic pH by BR oscillating reaction method; type: ADME
Procedure, shortened: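 Briggs–Rauscher oscillating reaction: hydrogen peroxide, acidic iodate, malonic acid and Mn(II) catalyst at about pH 2, with hydroperoxyl radicals as the key intermediates.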

[2] = Half life in human liver microsomes at 1 uM after 1 to 60 mins by UHPLC-MS/MS analysis; type: ADME, Microsome
[3] = test system: Liver microsomes; assay: Drug metabolism in human liver microsomes assessed as monooxygenated metabolite by UHPLC-MS/MS analysis; type: ADME, Microsome
Procedure, shortened: (§1)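 Microsomal incubations as for stability (1 mg/mL human liver microsomes, NADPH, 37 °C). Metabolites analysed by UHPLC-MS/MS with a 4.5 min gradient at 0.2 mL/min, recording product ion scans over m/z 100–300.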

[4] = biological target: T1, Aromatase (Homo sapiens, UniProt P11511); assay: Inhibition of aromatase (unknown origin) using dibenzylfluorscein as substrate incubated with NADP+ for 10 mins prior to substrate addition measured after 30 mins by fluorescence assay
T1 sequence (P11511 whole entry): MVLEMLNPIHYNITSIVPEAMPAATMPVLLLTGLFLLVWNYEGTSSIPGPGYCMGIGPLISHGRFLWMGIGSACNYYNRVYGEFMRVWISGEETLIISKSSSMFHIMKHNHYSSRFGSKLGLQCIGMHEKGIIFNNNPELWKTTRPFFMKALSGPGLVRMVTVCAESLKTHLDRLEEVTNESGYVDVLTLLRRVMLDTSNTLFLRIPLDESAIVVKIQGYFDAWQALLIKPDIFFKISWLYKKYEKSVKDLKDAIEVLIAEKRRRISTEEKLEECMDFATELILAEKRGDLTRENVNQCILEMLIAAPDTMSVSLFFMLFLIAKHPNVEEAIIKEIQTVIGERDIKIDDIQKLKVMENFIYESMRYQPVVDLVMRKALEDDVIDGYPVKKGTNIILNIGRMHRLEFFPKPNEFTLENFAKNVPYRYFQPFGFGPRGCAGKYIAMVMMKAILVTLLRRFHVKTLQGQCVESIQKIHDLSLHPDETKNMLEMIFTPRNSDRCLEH

[5] = biological target: T1, Aromatase; assay: Inhibition of aromatase (unknown origin) using dibenzylfluorscein as substrate incubated with NADP+ for 10 mins prior to substrate addition at 50 uM measured after 30 mins by fluorescence assay; conditions: 0.5 h
Procedure, shortened: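 Compounds preincubated 10 min at 37 °C with an NADPH-regenerating system (2.6 mM NADP+, 7.6 mM glucose 6-phosphate, 0.8 U/mL G6PDH, 13.9 mM MgCl2, 1 mg/mL albumin; 50 mM K phosphate, pH 7.4). CYP19 enzyme with […] was added for 30 min at 37 °C. The reaction was stopped with 2 N NaOH and held 24 h at 37 °C, then fluorescence read at ex 485/em 530 nm.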

[6] = biological target: NAD(P)H dehydrogenase [quinone] 1 (Mus musculus) (UniProt Q64669); assay: Induction of quinone reductase-1 activity in mouse Hepa-1c1c7 cells expressing TAOc1BPrcI mutant assessed as induction ratio at 50 uM by MTT assay relative to DMSO control; type: cell-based
[7] = biological target: NAD(P)H dehydrogenase [quinone] 1 (Mus musculus) (UniProt Q64669); assay: Induction of quinone reductase-1 activity in mouse Hepa-1c1c7 cells expressing BPrc1 mutant assessed as induction ratio at 50 uM by MTT assay relative to DMSO control; type: cell-based
[8] = biological target: NAD(P)H dehydrogenase [quinone] 1 (Mus musculus) (UniProt Q64669); assay: Induction of quinone reductase-1 activity in mouse Hepa-1c1c7 cells assessed as concentration required to double induction activity by MTT assay; type: cell-based
Procedure, shortened: (§2)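 Hepa 1c1c7 murine hepatoma cells incubated with compounds at […]. Cells were permeabilized with digitonin and QR1 activity measured by MTT reduction to formazan at 595 nm, with a parallel crystal violet protein assay. IR is specific activity versus DMSO control; CD is the concentration doubling activity, determined only where IR >2. Two independent experiments in triplicate.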

[9] = biological target: NAD(P)H dehydrogenase [quinone] 1 (Mus musculus) (UniProt Q64669); assay: Induction of quinone reductase-1 activity in mouse Hepa-1c1c7 cells assessed as induction ratio at 50 uM by MTT assay relative to DMSO-treated control; type: cell-based; procedure, shortened: as §2
[10] = biological target: T2, Nitric oxide synthase, inducible (Mus musculus) (UniProt P29477); assay: (§3) Inhibition of iNOS-mediated NO production in mouse RAW264.7 cells by Griess assay; type: cell-based
T2 sequence (whole entry): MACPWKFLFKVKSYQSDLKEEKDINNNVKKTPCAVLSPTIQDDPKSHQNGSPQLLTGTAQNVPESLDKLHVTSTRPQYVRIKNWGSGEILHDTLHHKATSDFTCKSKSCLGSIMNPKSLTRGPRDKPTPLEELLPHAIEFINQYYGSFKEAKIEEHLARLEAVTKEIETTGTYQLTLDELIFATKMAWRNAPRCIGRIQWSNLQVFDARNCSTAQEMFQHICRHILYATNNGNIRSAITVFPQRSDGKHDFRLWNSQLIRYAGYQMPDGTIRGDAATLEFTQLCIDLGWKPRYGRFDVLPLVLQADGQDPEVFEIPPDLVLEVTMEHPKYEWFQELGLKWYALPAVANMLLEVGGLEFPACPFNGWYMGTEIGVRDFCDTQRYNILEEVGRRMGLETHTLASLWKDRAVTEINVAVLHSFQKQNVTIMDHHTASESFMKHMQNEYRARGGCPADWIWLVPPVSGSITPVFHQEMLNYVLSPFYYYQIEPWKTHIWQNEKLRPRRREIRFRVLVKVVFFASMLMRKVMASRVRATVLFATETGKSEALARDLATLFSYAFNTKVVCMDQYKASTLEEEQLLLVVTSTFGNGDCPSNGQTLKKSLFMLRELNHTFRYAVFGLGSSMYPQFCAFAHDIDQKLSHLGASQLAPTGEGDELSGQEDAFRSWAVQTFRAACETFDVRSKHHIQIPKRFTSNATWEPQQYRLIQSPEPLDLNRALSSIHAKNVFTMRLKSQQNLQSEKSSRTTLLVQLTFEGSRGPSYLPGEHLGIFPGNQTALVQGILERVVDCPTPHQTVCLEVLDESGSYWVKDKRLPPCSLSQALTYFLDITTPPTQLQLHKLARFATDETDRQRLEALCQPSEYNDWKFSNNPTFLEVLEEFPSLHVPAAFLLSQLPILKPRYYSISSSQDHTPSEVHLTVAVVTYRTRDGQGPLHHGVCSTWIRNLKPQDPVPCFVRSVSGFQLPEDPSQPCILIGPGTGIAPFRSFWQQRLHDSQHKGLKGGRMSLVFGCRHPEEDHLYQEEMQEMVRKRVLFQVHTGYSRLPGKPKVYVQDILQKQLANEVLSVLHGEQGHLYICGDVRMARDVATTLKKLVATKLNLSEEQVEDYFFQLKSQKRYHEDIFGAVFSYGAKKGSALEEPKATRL
Procedure, shortened: (§4)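 RAW 264.7 cells, 1×10^5 per well, held 24 h at 37 °C under 5% CO2. Nitrite in the medium was measured with Griess reagent (sulfanilamide/N-(1-naphthyl)ethylenediamine in H3PO4) at 540 nm against a sodium nitrite standard curve.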

[11] = biological target: T3, Nitric oxide synthase, inducible (Mus musculus, UniProt P29477); assay: as §3; type: cell-based; procedure, shortened: as §4
T3 sequence (P29477 whole entry): T2 sequence (whole entry)

[12] = Cytotoxicity against mouse RAW264.7 cells assessed as cell survival at 50 uM after 15 mins by SRB assay; type: cell-based; conditions: read-out: Survival
Procedure, shortened: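 RAW 264.7 cells were seeded at 1×10^5 per well and held 24 h at 37 °C in 5% CO2. They were then pretreated 15 min with serially diluted compound, followed by LPS (or no LPS) for a further 20 h. Medium was taken for the Griess assay, and cells were fixed with 10% TCA and stained with 0.4% SRB in 1% acetic acid. Bound dye was dissolved in 10 mM Tris and read at 515 nm. Survival is relative to LPS-treated control; two experiments in duplicate.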

[13] = biological target: T2, Nitric oxide synthase, inducible (Mus musculus); assay: Inhibition of iNOS-mediated NO production in mouse RAW264.7 cells at 50 uM by Griess assay; type: cell-based
[14] = test system: HEK293; assay: Cytotoxicity against human HEK293 cells assessed as reduction in cell survival; type: cell-based
Procedure, shortened: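 Same 293/NFkB-Luc cells under the NFkB assay conditions; cytotoxic IC50 taken as the concentration giving 50% cell survival.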

[15] = Inhibition of TNFalpha-induced nuclear factor-kappa-B activation in human HEK293 cells at by luciferase reporter gene assay; type: cell-based
Procedure, shortened: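 Stably transfected 293/NFkB-Luc cells seeded at 20 × 10^3 per well in DMEM with 10% FBS, penicillin/streptomycin and 2 mM L-glutamine for 48 h. Medium was then replaced and cells were given compounds in DMSO plus TNF-α 2 ng/mL (0.14 nM) for 6 h. Cells were lysed and luciferase luminescence read; IC50 is the concentration halving TNF-α-activated activity; […]. Mean ± SD of two experiments in duplicate.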

[16] = Cytotoxicity against human HEK293 cells assessed as cell survival at 50 uM; type: cell-based; conditions: read-out: Survival
[17] = test system: HEK293; assay: Inhibition of TNFalpha-induced nuclear factor-kappa-B activation in human HEK293 cells at 50 uM by luciferase reporter gene assay; type: cell-based
[18] = test system: Radical scavenging activity; assay: Antioxidant activity in non-aqueous medium assessed as trolox equivalents of DPPH radical scavenging activity by spectrophotometry; type: functional
Procedure, shortened: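 DPPH radical decolorization by hydrogen-donating scavengers in MeOH or EtOH. Some values could not be determined where the compound's solution colour resembled the DPPH reagent, or where % inhibition versus concentration was not linear.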

[19] = Antioxidant activity assessed as trolox equivalents of ABTS radical scavenging activity at pH 7.4 by spectrophotometry; type: functional
Procedure, shortened: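 TEAC run at pH 7.4; activity reported as mM equivalents of Trolox.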

[20] = test system: RAW264.7; assay: Cytotoxicity against mouse RAW264.7 cells assessed as cell survival after 20 hrs by SRB assay; conditions: for inhibition (INH): mouse, raw264.7, 20 h
[21] = test system: Liver microsomes; assay: Drug metabolism in human liver microsomes assessed as monooxygenated metabolite after 1.9 mins by UHPLC-MS/MS analysis; type: ADME, Microsome; conditions: 114 s; procedure, shortened: as §1

NAD(P)H dehydrogenase [quinone] 1 (Mus musculus), sequence (Q64669 whole entry): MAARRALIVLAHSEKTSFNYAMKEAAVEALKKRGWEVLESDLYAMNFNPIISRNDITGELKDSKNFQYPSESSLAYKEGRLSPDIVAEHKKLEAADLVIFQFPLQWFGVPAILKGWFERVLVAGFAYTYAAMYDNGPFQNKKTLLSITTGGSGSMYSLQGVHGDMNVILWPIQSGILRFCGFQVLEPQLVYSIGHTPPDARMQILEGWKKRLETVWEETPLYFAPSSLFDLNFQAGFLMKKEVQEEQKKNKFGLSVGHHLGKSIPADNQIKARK

## O=c1c(-c2ccc(O)cc2)coc2c([C@@H]3O[C@H](CO)[C@@H](O)[C@H](O)[C@H]3O)c(O)ccc12 [PUERARIN]
[1]
  Activity: 0.192 µM

## CC(C)NCC(O)COc1cccc2ccccc12 (stereo unspecified) [PROPRANOLOL]
[2]
  half-life at 1 µM: 20.8 min

## Cc1cn2cc(-c3ccc(O)c(O)c3O)nc2s1
[3]
  Drug metabolism: Active
[2]
  half-life at 1 µM: 11.2 min
[4]
  IC50: 3.2 µM
[5]
  inhibition at 50 µM: 99.6%
[6]
  Ratio: 0.2
[7]
  Ratio: 1.2
[8]
  CD: 24.6 µM
[9]
  Ratio: 2.03
[10]
  inhibition: Dose-dependent effect
[11]
  IC50: 6.8 µM
[12]
  viability at 0.25 h, 50 µM: 52.3%
[13]
  inhibition: 98.8%
[14]
  IC50: 21.2 µM
[15]
  IC50: 0.53 µM
[16]
  viability at 50 µM: 34.3%
[17]
  inhibition: 97.5%
[18]
  Activity: 1.38 µM
[19]
  Activity: 3.06 µM
[1]
  Activity: 0.14 µM
[20]
  inhibition (INH): Dose-dependent effect

## Cc1ccc(S(=O)(=O)N[C@@H](Cc2ccccc2)C(=O)CCl)cc1 [TPCK]
[15]
  IC50: 3.8 µM

## Oc1ccc(O)c(-c2cn3ccsc3n2)c1
[21]
  Drug metabolism: Active
[2]
  half-life at 1 µM: 5.9 min
[4]
  IC50: 2.6 µM
[5]
  inhibition at 50 µM: 98.6%
[6]
  Ratio: 0.3
[7]
  Ratio: 0.9
[8]
  CD: 12.1 µM
[9]
  Ratio: 3.8
[10]
  inhibition: Dose-dependent effect
[11]
  IC50: 6.4 µM
[12]
  viability at 0.25 h, 50 µM: 48.2%
[13]
  inhibition: 97.7%
[14]
  IC50: 46.5 µM
[15]
  IC50: 2.24 µM
[16]
  viability at 50 µM: 43.6%
[17]
  inhibition: 91%
[18]
  Activity: 0.71 µM
[19]
  Activity: 1.29 µM
[1]
  Activity: 1.032 µM
[20]; Mus musculus, RAW264.7, 20 h
  IC50: 11.6 µM
[20]
  inhibition (INH): Dose-dependent effect

## O=c1c(O)c(-c2ccc(O)c(O)c2)oc2cc(O)cc(O)c12
[19]
  Activity: 3.1 µM

## Oc1cc(O)c2c(c1)O[C@@H](c1ccc(O)c(O)c1)[C@H](O)C2 [(-)-CATECHIN]
[1]
  Activity: 2.2 µM
